Data taken from PMC8232391 (Drug Design, Development and Therapy, 2021).

Experiments:
[1] = Stability of stock and working standard solutions of DUV; assay type: physicochemical; settings: refrigerator temperature (8°C) for 30 days
Procedure, shortened: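 Stock solutions (1.0 mg mL–1 in acetonitrile) and working standards diluted in mobile phase were held 24 h at room temperature and 30 days refrigerated (below 10°C). They were then analysed by the HPLC-FD method against freshly spiked calibration standards.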

[2] = Stability of DUV in spiked human plasma samples; assay type: in vitro ADME

Stability of stock and working standard solutions [1]: stable
Time stable in spiked human plasma ([2]; autosampler storage conditions): ≥ 48 h
Time stable in spiked human plasma ([2]; room temperature on the bench): ≥ 6 h
Stability in spiked human plasma ([2]; three freeze–thaw cycles): stable
Stability in spiked human plasma ([2]; −80°C for 60 days): stable
Structure (SMILES): C[C@H](Nc1ncnc2[nH]cnc12)c1cc2cccc(Cl)c2c(=O)n1-c1ccccc1 [DUV, 8-chloro-2-phenyl-3-[(1S)-1-(7H-purin-6-ylamino)ethyl]isoquinolin-1-one]
